ChEMBL document CHEMBL4118106 (J Med Chem, 2018)
pEC50: −log10 of the molar value. The source made the active and inactive calls. No cut-off for these calls is given here. Where a SMILES comes first, the peptide text is derived from it. Bridges are numbered along the chain shown (N, C = ends). [ ]: non-standard residue; d: D form. S5 = C=CCCC[C@](C)(N)C(=O)O; Nle = CCCC[C@H](N)C(=O)O

Experiments:
[1] = Binding affinity to NHR peptide HR1P in pH 7.2 phosphate buffer at 250 uM after 30 mins by sedimentation velocity analysis
Summary of the method: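 HR1P/peptide mixtures at 250 µM in 50 mM PBS were incubated at 25 °C for 30 min. After an initial scan at 3000 rpm for 10 min, sedimentation velocity was run at 60,000 rpm, 280 nm, 20 °C, for 7 h. Weight-averaged molecular weights were obtained by fitting.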

[2] = Binding affinity to NHR peptide HR1P in pH 7.2 phosphate buffer assessed as formation of alpha-helical complex at 50 uM after 30 mins by CD spectroscopic method
Summary of the method: (§1)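 Peptides were at 50 µM final in 50 mM PBS, pH 7.2. Equimolar HR1P/peptide mixtures were incubated at 25 °C for 30 min before CD scanning. α-Helicity was taken from [θ]222, where -33,000 deg cm2/dmol = 100% helix.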

[3] = Binding affinity to NHR peptide HR1P in pH 7.2 phosphate buffer assessed as thermal unfolding transition at 50 uM after 30 mins by CD spectroscopic method
Summary of the method: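 Equimolar HR1P/peptide mixtures, 50 µM final in 50 mM PBS pH 7.2, were preincubated at 25 °C for 30 min. Thermal denaturation was followed by CD at 222 nm over a 10–90 °C gradient at 2 °C/min.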

[4] = Cytotoxicity against human HuH7 cells after 48 hrs by CCK-8 assay; format: cell-based, Huh-7
Summary of the method: (§2)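 Cells (1 × 10^5 per well) were preincubated at 37 °C for 12 h, then given graded peptide concentrations. After 48 h at 37 °C, CCK-8 was added and absorbance at 450 nm was read 2 h later.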

Calu-3 = assay: Cytotoxicity against human Calu3 cells at 100 uM after 48 hrs by CCK-8 assay; format: cell-based; conditions: calu-3, 48 h; summary of the method: as §2
[5] = Inhibition of EGFP-fused MERS-CoV spike protein mediated cell-cell fusion between viral protein expressing human 293T cells and human HuH7 target cells after 4 hrs by inverted fluorescence microscopic analysis; design: species or system Middle East respiratory syndrome-related coronavirus
Summary of the method: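 Huh-7 target cells expressing DPP4 were seeded at 5 × 10^4/well and kept at 37 °C for 5 h. Inhibitors were added, then 293T effector cells co-expressing S protein and EGFP (1 × 10^4/well); 293T/EGFP-only cells served as negative control. After 4 h coculture at 37 °C, fused and unfused cells were counted by fluorescence microscopy.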

[6] = Binding affinity to NHR peptide HR1P in pH 7.2 phosphate buffer at 200 uM after 30 mins by N-PAGE analysis
Summary of the method: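 Stapled peptide and HR1P, each 200 µM (in 50 mM PBS or ddH2O), were incubated together at 25 °C for 30 min. Samples in Tris-glycine native sample buffer were run on an 18% Tris-glycine gel (pH 8.3 buffer) at 120 V for 3 h at room temperature and stained with Coomassie blue R250.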

[7] = (§3) Inhibition of MERS-CoV spike protein mediated cell-cell fusion between viral protein expressing human 293T cells and human HuH7 target cells assessed as decrease in pseudovirus infection preincubated with virus for 1 hr followed by HuH7 cells addition measured after 48 hrs by luciferase reporter gene assay; design: species or system Middle East respiratory syndrome-related coronavirus
Summary of the method: (§4)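 Graded peptide concentrations were preincubated with luciferase-reporter pseudovirus bearing MERS-CoV S for 1 h at room temperature. The mixture was added to Huh-7 or Calu-3 cells, with medium refreshed at 12 h. After a further 48 h at 37 °C, luciferase was read. Values are from three independent experiments, mean ± SD.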

[8] = as §3, with “human Calu3” for “human HuH7”; design: species or system Middle East respiratory syndrome-related coronavirus; summary of the method: as §4
[9] = Binding affinity to NHR peptide HR1P in pH 7.2 phosphate buffer at 50 uM after 30 mins by CD spectroscopic method; summary of the method: as §1
[10] = Middle East respiratory syndrome-related coronavirus

Compound	Tm [3] [°C]	CC50 at 48 h [4] [µM]	pEC50 [5]	Activity [9]	further results
CSCC[C@H](NC(=O)[C@H](CCC(=O)O)NC(=O)[C@H](Cc1ccc(O)cc1)NC(=O)[C@@H](NC(=O)[C@H](CC(C)C)NC(=O)[C@H](CC(=O)O)NC(=O)[C@H](CC(C)C)NC(C)=O)[C@@H](C)O)C(=O)N[C@@H](CC(C)C)C(=O)N[C@@H](CO)C(=O)N[C@@H](CC(C)C)C(=O)N[C@@H](CCC(N)=O)C(=O)N[C@@H](CCC(N)=O)C(=O)N[C@H](C(=O)N[C@H](C(=O)N[C@@H](CCCCN)C(=O)N[C@@]1(C)CCC/C=C\CCC[C@@](C)(C(=O)N[C@@H](Cc2ccc(O)cc2)C(N)=O)NC(=O)[C@H](CCC(=O)O)NC(=O)[C@H](CC(N)=O)NC(=O)[C@H](CC(C)C)NC1=O)C(C)C)C(C)C	76.4	> 100	6.48		Activity [1]: Active; Activity [2]: 45.6%; Activity (Calu-3): Non-Toxic; Activity [6]: Active; pEC50 [7, 10]: 6.01; pEC50 [8, 10]: 5.80
CSCC[C@H](NC(=O)[C@H](CCC(=O)O)NC(=O)[C@H](Cc1ccc(O)cc1)NC(=O)[C@@H](NC(=O)[C@H](CC(C)C)NC(=O)[C@H](CC(=O)O)NC(=O)[C@H](CC(C)C)NC(C)=O)[C@@H](C)O)C(=O)N[C@@H](CC(C)C)C(=O)N[C@@H](CO)C(=O)N[C@@H](CC(C)C)C(=O)N[C@@H](CCC(N)=O)C(=O)N[C@@H](CCC(N)=O)C(=O)N[C@H](C(=O)N[C@H](C(=O)N[C@@]1(C)CCC/C=C/CCC[C@@](C)(C(=O)N[C@@H](CO)C(=O)N[C@@H](Cc2ccc(O)cc2)C(N)=O)NC(=O)[C@H](CC(N)=O)NC(=O)[C@H](CC(C)C)NC(=O)[C@H](C)NC1=O)C(C)C)C(C)C	56.6 to 66.6		4.85		
CC[C@H](C)[C@H](NC(=O)[C@H](Cc1ccc(O)cc1)NC(=O)[C@H](CO)NC(=O)[C@H](CCC(=O)O)NC(=O)[C@H](CCC(=O)O)NC(=O)[C@H](CC(C)C)NC(=O)[C@H](CCCCN)NC(=O)[C@H](CCCCN)NC(=O)[C@@H](NC(=O)[C@@H](NC(=O)[C@H](CCC(=O)O)NC(=O)[C@H](CCC(=O)O)NC(=O)[C@H](CC(C)C)NC(=O)[C@H](CCCCN)NC(=O)[C@H](CCCCN)NC(=O)[C@H](CCSC)NC(=O)[C@H](CCC(=O)O)NC(=O)[C@H](Cc1ccc(O)cc1)NC(=O)[C@H](CCC(=O)O)NC(=O)[C@H](CC(C)C)NC(=O)[C@H](CC(=O)O)NC(=O)[C@H](CC(C)C)NC(=O)[C@H](CC(C)C)NC(=O)[C@@H](NC(=O)[C@@H](NC(=O)[C@H](CC(N)=O)NC(=O)[C@@H](NC(=O)[C@H](CCC(N)=O)NC(=O)[C@@H](NC(=O)[C@H](CC(C)C)NC(=O)[C@H](CO)NC(C)=O)[C@@H](C)O)[C@@H](C)CC)[C@@H](C)O)[C@@H](C)O)C(C)C)C(C)C)C(=O)N[C@@H](CC(=O)O)C(=O)N[C@@H](CC(C)C)C(=O)N[C@@H](CCCCN)C(=O)N[C@@H](CCC(=O)O)C(=O)N[C@@H](CC(C)C)C(N)=O		> 100	6.12		pEC50 [7, 10]: 5.97
CSCC[C@@H]1NC(=O)[C@H](CCC(=O)O)NC(=O)[C@@](C)(NC(=O)[C@@H](NC(=O)[C@H](CC(C)C)NC(=O)[C@H](CC(=O)O)NC(=O)[C@H](CC(C)C)NC(C)=O)[C@@H](C)O)CCC/C=C\CCC[C@@](C)(C(=O)N[C@@H](CC(C)C)C(=O)N[C@@H](CCC(N)=O)C(=O)N[C@@H](CCC(N)=O)C(=O)N[C@H](C(=O)N[C@H](C(=O)N[C@@H](CCCCN)C(=O)N[C@@H](C)C(=O)N[C@@H](CC(C)C)C(=O)N[C@@H](CC(N)=O)C(=O)N[C@@H](CCC(=O)O)C(=O)N[C@@H](CO)C(=O)N[C@@H](Cc2ccc(O)cc2)C(N)=O)C(C)C)C(C)C)NC(=O)[C@H](CC(C)C)NC1=O	56.6 to 66.6		5.15		
CSCC[C@@H]1NC(=O)[C@H](CCC(=O)O)NC(=O)[C@H](Cc2ccc(O)cc2)NC(=O)[C@@](C)(NC(=O)[C@H](CC(C)C)NC(=O)[C@H](CC(=O)O)NC(=O)[C@H](CC(C)C)NC(C)=O)CCC/C=C\CCC[C@@](C)(C(=O)N[C@@H](CO)C(=O)N[C@@H](CC(C)C)C(=O)N[C@@H](CCC(N)=O)C(=O)N[C@@H](CCC(N)=O)C(=O)N[C@H](C(=O)N[C@H](C(=O)N[C@@H](CCCCN)C(=O)N[C@@H](C)C(=O)N[C@@H](CC(C)C)C(=O)N[C@@H](CC(N)=O)C(=O)N[C@@H](CCC(=O)O)C(=O)N[C@@H](CO)C(=O)N[C@@H](Cc2ccc(O)cc2)C(N)=O)C(C)C)C(C)C)NC1=O			< 4.30	inactive	
CSCC[C@H](NC(=O)[C@H](CCC(=O)O)NC(=O)[C@]1(C)CCC/C=C\CCC[C@](C)(NC(C)=O)C(=O)N[C@@H](CC(=O)O)C(=O)N[C@@H](CC(C)C)C(=O)N[C@@H]([C@@H](C)O)C(=O)N1)C(=O)N[C@@H](CC(C)C)C(=O)N[C@@H](CO)C(=O)N[C@@H](CC(C)C)C(=O)N[C@@H](CCC(N)=O)C(=O)N[C@@H](CCC(N)=O)C(=O)N[C@H](C(=O)N[C@H](C(=O)N[C@@H](CCCCN)C(=O)N[C@@H](C)C(=O)N[C@@H](CC(C)C)C(=O)N[C@@H](CC(N)=O)C(=O)N[C@@H](CCC(=O)O)C(=O)N[C@@H](CO)C(=O)N[C@@H](Cc1ccc(O)cc1)C(N)=O)C(C)C)C(C)C			< 4.30	inactive	
CSCC[C@H](NC(=O)[C@H](CCC(=O)O)NC(=O)[C@H](Cc1ccc(O)cc1)NC(=O)[C@@H](NC(=O)[C@H](CC(C)C)NC(=O)[C@H](CC(=O)O)NC(=O)[C@H](CC(C)C)NC(C)=O)[C@@H](C)O)C(=O)N[C@@H](CC(C)C)C(=O)N[C@@]1(C)CCC/C=C/CCC[C@@](C)(C(=O)N[C@H](C(=O)N[C@@H](CCCCN)C(=O)N[C@@H](C)C(=O)N[C@@H](CC(C)C)C(=O)N[C@@H](CC(N)=O)C(=O)N[C@@H](CCC(=O)O)C(=O)N[C@@H](CO)C(=O)N[C@@H](Cc2ccc(O)cc2)C(N)=O)C(C)C)NC(=O)[C@H](CCC(N)=O)NC(=O)[C@H](CCC(N)=O)NC(=O)[C@H](CC(C)C)NC1=O (Ac-LDLTYEML[S5]LQQ[S5]VKALNESY-NH2; staple (E) 9-13)			< 4.30	inactive	
CSCC[C@H](NC(=O)[C@H](CCC(=O)O)NC(=O)[C@H](Cc1ccc(O)cc1)NC(=O)[C@@H](NC(=O)[C@H](CC(C)C)NC(=O)[C@H](CC(=O)O)NC(=O)[C@H](CC(C)C)NC(C)=O)[C@@H](C)O)C(=O)N[C@@]1(C)CCC/C=C\CCC[C@@](C)(C(=O)N[C@H](C(=O)N[C@H](C(=O)N[C@@H](CCCCN)C(=O)N[C@@H](C)C(=O)N[C@@H](CC(C)C)C(=O)N[C@@H](CC(N)=O)C(=O)N[C@@H](CCC(=O)O)C(=O)N[C@@H](CO)C(=O)N[C@@H](Cc2ccc(O)cc2)C(N)=O)C(C)C)C(C)C)NC(=O)[C@H](CCC(N)=O)NC(=O)[C@H](CC(C)C)NC(=O)[C@H](CO)NC1=O (Ac-LDLTYEM[S5]SLQ[S5]VVKALNESY-NH2; staple (Z) 8-12)	56.6 to 66.6		4.97		
CCCC[C@H](NC(=O)[C@H](CCC(=O)O)NC(=O)[C@H](Cc1ccc(O)cc1)NC(=O)[C@@H](NC(=O)[C@H](CC(C)C)NC(=O)[C@H](CC(=O)O)NC(=O)[C@H](CC(C)C)NC(C)=O)[C@@H](C)O)C(=O)N[C@@H](CC(C)C)C(=O)N[C@@H](CO)C(=O)N[C@@H](CC(C)C)C(=O)N[C@@H](CCC(N)=O)C(=O)N[C@@]1(C)CCC/C=C\CCC[C@@](C)(C(=O)N[C@@H](CC(C)C)C(=O)N[C@@H](CC(N)=O)C(=O)N[C@@H](CCC(=O)O)C(=O)N[C@@H](CO)C(=O)N[C@@H](Cc2ccccc2)C(N)=O)NC(=O)[C@H](CCCCN)NC(=O)[C@H](C(C)C)NC(=O)[C@H](C(C)C)NC1=O (Ac-LDLTYE[Nle]LSLQ[S5]VVK[S5]LNESF-NH2; staple (Z) 12-16)			5.41		
CCCC[C@H](NC(=O)[C@H](CCC(=O)O)NC(=O)[C@H](Cc1ccc(O)cc1)NC(=O)[C@@H](NC(=O)[C@H](CC(C)C)NC(=O)[C@H](CC(=O)O)NC(=O)[C@H](CC(C)C)NC(C)=O)[C@@H](C)O)C(=O)N[C@@H](CC(C)C)C(=O)N[C@@H](CO)C(=O)N[C@@H](CC(C)C)C(=O)N[C@@H](CCC(N)=O)C(=O)N[C@@]1(C)CCC/C=C\CCC[C@@](C)(C(=O)N[C@@H](CC(C)C)C(=O)N[C@@H](CC(N)=O)C(=O)N[C@@H](CCC(=O)O)C(=O)N[C@@H](CO)C(=O)N[C@@H](Cc2ccc(O)cc2)C(N)=O)NC(=O)[C@H](CCCCN)NC(=O)[C@H](C(C)C)NC(=O)[C@H](C(C)C)NC1=O (Ac-LDLTYE[Nle]LSLQ[S5]VVK[S5]LNESY-NH2; staple (Z) 12-16)		> 100	6.20		Activity (Calu-3): Non-Toxic; pEC50 [7]: 5.55; pEC50 [8]: 5.59
